In the library only some 4.6% were active in any assay of this set; here they are far more common.
OX1R antag-1 – OX1R (human) antagonism; O43613; OX1R-expressing cells, FRET antagonist read-out; inhibition, % at 6.6 µM; 1.8% of 330,000 active; AID 485270; in the data active = inhibition mostly above about 38%, no sharp cut-off; inactive = mostly below about 40%;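 also: 0% = agonist challenge alone and 100% = reference antagonist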
Target sequence (O43613 whole entry, looked up): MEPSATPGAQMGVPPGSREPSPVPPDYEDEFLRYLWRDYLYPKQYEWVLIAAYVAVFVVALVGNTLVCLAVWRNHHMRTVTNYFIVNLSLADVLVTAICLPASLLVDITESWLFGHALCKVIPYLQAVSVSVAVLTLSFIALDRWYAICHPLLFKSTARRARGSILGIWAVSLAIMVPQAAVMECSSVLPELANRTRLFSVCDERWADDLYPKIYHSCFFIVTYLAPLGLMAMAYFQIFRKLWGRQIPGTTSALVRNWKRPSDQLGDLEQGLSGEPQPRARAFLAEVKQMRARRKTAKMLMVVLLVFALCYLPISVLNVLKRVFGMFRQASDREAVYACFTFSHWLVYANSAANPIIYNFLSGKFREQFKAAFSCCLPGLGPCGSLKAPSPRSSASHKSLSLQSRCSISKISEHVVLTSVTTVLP
GPR7 antag – antagonists of human GPR7 (neuropeptides B/W receptor 1). P48145. GPR7-expressing cells, fluorescence antagonist assay. inhibition, % at 4.4 µM. 1.1% of 290,000 active. AID 1861; in the data active = inhibition above about 16%, passing the limit was not always enough;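 also: cells stimulated with the agonist NPW; 0% = agonist with vehicle and 100% = vehicle without agonist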
TAAR1 antag – antagonists of human TAAR1; CHO RD-HGA16 TAAR1, Fluo-8 calcium fluorescence, antagonist; inhibition, % at 3 µM; 1.5% of 360,000 active; AID 624466;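 active = inhibition above a per-plate cutoff, the mean inhibition of test compounds on that plate plus 3 SD, cut at about 49% in these data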;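 also: 0% = DMSO plus EC80 beta-PEA response and 100% = DMSO alone without agonist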
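test system = CHO RD-HGA16 cells bearing hTAAR1 | replication = singlicate | controls = DMSO-only wells and EC80 β-PEA-stimulated wells | reagent = EC80 β-phenethylamine stimulus | read-out basis = percent inhibition of PEA-evoked calcium signal, max/basal emission ratio | schedule = seeding 17-24 h prior, 75-min 37 °C, 30-min RT dye loading | signal = kinetic Fluo-8 calcium fluorescence measurement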
CHO parental Ca – counter-screen: ATP calcium response change in parental CHO cells. parental CHO-K1, ATP-induced calcium, Fluo-8 fluorescence. inhibition, % at 5.6 µM. 0.63% of 330,000 active. AID 463079;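 active = inhibition above that plate's mean sample inhibition plus 3 SD, cut at about 26% in these data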;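 also: 0% = ATP-challenged DMSO wells and 100% = DMSO wells without ATP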
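Test system: parental CHO cells; detection: calcium-sensitive Fluo-8 fluorescence; evaluation: percent inhibition of calcium signal; also added: ATP as calcium-mobilizing challenge; repeats: one well per compound; control set: ATP-challenged DMSO wells low, unchallenged DMSO wells high; compound: single nominal dose of 5.6 µM per compound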
TAAR1 agonist – agonists of human TAAR1; CHO RD-HGA16 TAAR1, Fluo-8 calcium fluorescence; vehicle wells 0%, saturating PEA agonist 100%; AID 624467; activation, % at 3 µM; Q96RJ0; 0.99% of 360,000 active;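 active = activation above the mean activation of all test compounds in the run plus 3 SD, cut at about 38% in these data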
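System: CHO-derived RD-HGA16 cells with stable Gα16 and human TAAR1. Times: 17-24 h plating, Fluo-8 75 min 37 °C, 30 min RT. Measured by: calcium-sensitive Fluo-8 signal, excitation 470-495, emission 515-575 nm. Read-out basis: % activation relative to PEA EC100 response. Control set: DMSO and PEA EC100. Repeats: no replicates (n 1).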
OX1R antag-2 – blocks the human orexin 1 receptor; O43613; inhibition, % at 5 µM; 0.43% of 330,000 active; CHO/OX1R cells, Fluo-8 calcium fluorescence, orexin A; AID 434989;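 active = inhibition above its plate's threshold, mean inhibition of all tested compounds on the plate plus 3 SD, cut at about 37% in these data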;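 also: 0% = orexin A challenge wells and 100% = SB-334867-A antagonist wells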
OX1R HTRF conf – confirmation of human orexin 1 receptor antagonists, HTRF format; OX1R-expressing cells, HTRF antagonist assay; 49% of 1,800 active; inhibition, % at 6.6 µM; shares compounds with OX1R antag-1; in the data active = inhibition above about 55%;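 also: CHO cells expressing OX1R stimulated with orexin A at about EC80; 0% = agonist challenge alone and 100% = reference antagonist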
CHO-K1 HTRF – counter-screen for OX1R antagonists: effect in parental CHO-K1 cells; inhibition, % at 6.6 µM; AID 493232; HTRF counterscreen; 48% of 1,800 active; shares compounds with OX1R antag-1; in the data active = inhibition above about 17%;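 also: 0% = agonist challenge with vehicle and 100% = vehicle alone without agonist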
Numbers without * were called inactive; / = no result shown.

SMILES	OX1R antag-1	GPR7 antag	TAAR1 antag	CHO parental Ca	TAAR1 agonist	OX1R antag-2	OX1R HTRF conf	CHO-K1 HTRF
COc1ccc([C@@H]2CC=C(C(=O)O)[C@H](c3ccccc3)N2S(=O)(=O)c2ccccc2C)cc1	77.5*	/	3.2	-24.6	7.1	-28.6	55.2*	-2.7
COc1ccc(-c2ncn(CCC#N)c2[N+](=O)[O-])cc1	85.3*	1.5	9.9	-8.6	2.8	-1.8	40.5	42.5*
Cc1ccc(C)c(N(CC(=O)NC(C)(C)C)C(=O)CNC(=O)c2cccs2)c1	115.1*	-3.0	2.2	-15.1	6.9	-26.2	14.2	2.9
CC1(C)Cc2cccc(OCC(=O)Nc3ccccc3F)c2O1	15.2	/	-9.8	-19.6	3.1	-32.8	/	/
Cc1cc(/C=N/n2c(COc3ccccc3)nc3ccccc3c2=O)c(O)c([N+](=O)[O-])c1	91.9*	-6.0	40.5	-18.3	-0.3	-17.6	36.6	12.2
COc1cccc2c1C(=O)C=C(C)C2=O	124.1*	-5.9	-0.3	-2.2	3.3	-20.5	71.7*	92.2*
O=C(Nc1ccc(Cl)cc1)NC1CCCC1Cc1ccco1 (stereo not drawn)	23.5	7.7	/	-6.9	/	0.6	/	/
O=C1c2ccccc2S(=O)(=O)c2cc(C(=O)N3CCCC3)ccc21	103.7*	/	-17.3	-15.0	3.0	-21.9	43.6	69.0*
COc1cc(C2c3[nH]c4ccccc4c3CC3COC(=O)N32)cc(OC)c1O (stereo not drawn)	/	/	0.3	/	4.4	/	/	/
Cc1cc(C)c(NC(=O)CNC(=O)c2ccc3ncsc3c2)c(C)c1	-0.7	/	7.1	-7.0	7.0	-16.5	/	/
COC(=O)C1=C(N)Oc2cc(C)n(CC3CCCO3)c(=O)c2C1c1ccccc1OC (stereo not drawn)	-2.2	-8.7	-12.5	-12.9	-1.4	-15.4	/	/
NS(=O)(=O)c1ccc(Nc2ccc([N+](=O)[O-])c3nonc23)cc1	132.1*	8.0	-13.1	4.3	2.3	-1.9	49.9	62.7*
COc1ccc(C(=O)NNC(=O)CSc2nnc(COc3ccccc3)n2C)cc1	3.0	-12.8	-12.9	-5.2	14.2	-2.1	/	/
CC(C)(C)c1ccc(S(=O)(=O)/N=C2\C=C(NS(=O)(=O)c3ccccc3)C(=O)c3ccccc32)cc1	88.1*	-5.9	-9.7	-33.6	-2.8	-17.7	47.4	4.1
Cc1cc(OCC(=O)NCCc2c[nH]c3ccccc23)c2c(C)c(C)c(=O)oc2c1	86.0*	0.5	43.8	-7.9	1.3	-32.4	32.7	5.1
COc1ccc(C(C(=O)NC2CCCC2)N(CCCO)C(=O)c2snc(C(N)=O)c2N)cc1 (stereo not drawn)	121.0*	-5.7	9.5	-17.6	2.6	-20.8	20.3	-2.9
CCOC(=O)c1c(C)oc2c1c(C(c1cccnc1)N1CCCCC1)c(O)c1ccccc12 (stereo not drawn)	95.0*	-4.7	-3.8	-27.2	2.5	-8.7	17.1	6.3
CC(Oc1cccc(Cl)c1)C(=O)Nc1ccc(N2CCOCC2)cc1N1CCOCC1 (stereo not drawn)	12.0	/	-55.5	-7.7	10.4	-6.1	/	/
CC(C)NC(=O)C1(C)CN(S(C)(=O)=O)CC(=O)N1CCc1ccc(O)cc1 (stereo not drawn)	/	/	-12.1	/	15.4	/	/	/
CC[n+]1c(/C=C/c2ccc(N(C)C)cc2)ccc2ccccc21	94.0*	6.7	1.0	33.1	-0.5	20.4	82.5*	103.5*
COC(=O)CC(=O)CC(NS(=O)(=O)c1ccc(C)cc1)c1ccccc1 (stereo not drawn)	/	/	-17.1	/	1.2	/	/	/
c1ccc(COCCc2cn(Cc3ccccc3)c3ccccc23)cc1	/	/	-21.7	/	-1.4	/	/	/
COc1ccc([C@@H]2CC=C(C(=O)O)[C@H](c3cccc(Cl)c3)N2S(=O)(=O)c2ccc(C)cc2)cc1OC	76.9*	/	-9.2	-7.9	12.2	13.3	84.2*	-1.1
NC(=O)C1CCN(C(=O)c2ccc3c(c2)S(=O)(=O)c2ccccc2C3=O)CC1	88.0*	-14.0	-13.1	-6.0	1.3	-9.5	59.8*	69.9*
CCCS(=O)(=O)NC(=O)C1(C)CCN(C(=O)c2cncc(Br)c2)C1 (stereo not drawn)	/	/	-28.6	/	2.6	/	/	/
SMILES	OX1R antag-1	GPR7 antag	TAAR1 antag	CHO parental Ca	TAAR1 agonist	OX1R antag-2	OX1R HTRF conf	CHO-K1 HTRF
Cc1cc(F)ccc1NCc1cc2c(cc1[N+](=O)[O-])OCO2	85.4*	-11.9	7.9	-21.3	-0.7	-15.7	29.0	20.5*
Cc1ccc2nc3c(cc(C(=O)NCCCn4ccnc4)n3C)c(=O)n2c1	80.0*	2.0	-11.4	-17.4	3.8	-13.4	23.2	30.4*
C=CCOn1c(=O)c(-c2ccccc2)[n+]([O-])c2ccccc21	122.4*	1.5	-3.4	-14.4	-0.5	-28.5	35.4	46.7*
CCOn1c(=O)c(-c2ccc(OC)c(OC)c2)[n+]([O-])c2ccccc21	103.2*	-8.7	4.4	3.5	0.5	2.7	39.8	37.0*
CCc1cc2c(=O)[nH]c(Cc3ccc(Cl)cc3)nc2s1	-1.3	-18.4	-12.2	-8.0	1.7	-24.0	/	/
CCc1nc2c(OCCn3cccc3)cccn2c1N(C)C(=O)c1ccc(C)cc1	/	/	8.5	/	-1.4	/	/	/
N#C/C(=N\Nc1ccc(S(=O)(=O)N2CCc3ccccc32)cc1)C(N)=S	106.0*	-15.5	22.1	6.9	10.9	-3.9	40.9	20.9*
COc1ccc(C(=O)N2CCC[C@H]2C(=O)N2CCC[C@@H]2C(=O)NCc2ccccc2)cc1F	/	/	11.8	/	-0.1	/	/	/
O=C(COC(=O)CSc1ccccc1)NNC(=O)c1ccc([N+](=O)[O-])cc1	47.1	-8.5	-1.7	-5.3	0.4	-9.7	/	/
COc1ccc(S(=O)(=O)N2CCC(C(=O)NC3CCCCC3)CC2)cc1OC	4.3	/	-6.7	-3.1	0.3	-13.2	/	/
COC(=O)c1c(NC(=O)c2ccccc2)sc(C(N)=O)c1C	94.9*	-6.2	-3.3	-0.8	0.8	-1.7	31.6	-0.6

Assay outcomes (PubChem BioAssay)
